Published values from different studies.
Protocols differ between the studies behind these lines.

Compound	target or system	test	test system	conditions	quantity	value
O=C(CO/N=c1\cc2n(-c3ccc(Cl)cc3)c3ccccc3nc-2cc1Nc1ccc(Cl)cc1)NCc1ccc(C(F)(F)F)cc1	Neisseria gonorrhoeae	microbial growth	ATCC49226		MIC	15 µM
COc1ccc(COC[C@@](O)(CNCc2ccccc2)[C@@H]2CC[C@@H](C)C[C@H]2OCc2ccc(OC)cc2)cc1	MDA-MB-231	cell growth or viability, MTT		10 µM, 72 h	inhibition	99.5%
CC(=NNC(=O)COc1ccc2c(C)c(Cc3ccccc3)c(=O)oc2c1C)c1ccc(Br)cc1	MDA-MB-231	cell growth or viability, MTT		500 µg/mL	viability	19.9%
O=C1C(Br)=C(Br)C(=O)c2ccccc21	Lodderomyces parapsilosis	microbial growth, broth dilution	ATCC22019	24 h	MIC	< 1.56 mg/L
C[C@@H]1CC[C@@H]([C@](C)(O)CNCc2cccc3ccccc23)[C@H](OCc2ccccc2)C1	MDA-MB-231	cell growth or viability, MTT		30 µM, 72 h	inhibition	61%
C[C@@H]1[C@H](O)[C@@H](C)/C=C/C=C/C=C/C=C/C=C/C=C/C=C/[C@H](O[C@@H]2O[C@H](C)[C@@H](O)[C@H](N)[C@@H]2O)C[C@@H]2O[C@](O)(C[C@@H](O)C[C@@H](O)[C@H](O)CC[C@@H](O)C[C@@H](O)CC(=O)O[C@H]1C)C[C@H](O)[C@H]2C(=O)O	Lodderomyces parapsilosis	microbial growth, broth dilution	ATCC22019	24 h	MIC	2 mg/L
Cc1c(Cc2ccccc2)c(=O)oc2c(C)c(OCC(=O)NN=Cc3ccccc3)ccc12	MDA-MB-231	cell growth or viability, MTT		62.5 µg/mL	viability	17.6%
O/N=c1\cc2n(-c3ccc(Cl)cc3)c3ccccc3nc-2cc1Nc1ccc(Cl)cc1	Neisseria gonorrhoeae	microbial growth	ATCC49226		MIC	0.03 µM
CCc1c(C)c2ccc(OCC=Cc3ccccc3)c(C)c2oc1=O	MDA-MB-231	cell growth or viability, MTT		500 µg/mL	viability	13%
C[C@@H]1CC[C@@H]([C@](O)(CNCc2cccc3ccccc23)COCc2ccccc2)[C@H](OCc2ccccc2)C1	MDA-MB-231	cell growth or viability, MTT		30 µM, 72 h	inhibition	98%
C[C@H](NC(=O)CO/N=c1\cc2n(-c3ccc(Cl)cc3)c3ccccc3nc-2cc1Nc1ccc(Cl)cc1)C(=O)OC(C)(C)C	Neisseria gonorrhoeae	microbial growth	ATCC49226		MIC	3.75 µM
CCc1c(C)c2ccc(OCc3nnc(S)n3N)c(C)c2oc1=O	MDA-MB-231	cell growth or viability, MTT		62.5 µg/mL	viability	69.4%
O=C(O)CO/N=c1\cc2n(-c3ccc(Cl)cc3)c3ccccc3nc-2cc1Nc1ccc(Cl)cc1	Neisseria gonorrhoeae	microbial growth	ATCC49226		MIC	1.88 µM
Cc1c(Cc2ccccc2)c(=O)oc2c(C)c(OCC(=O)NN=Cc3ccc([N+](=O)[O-])cc3)ccc12	MDA-MB-231	cell growth or viability, MTT		31.25 µg/mL	viability	37.2%
C[C@@H]1CC[C@@H]([C@@](C)(O)Cn2cnc3ccccc32)[C@H](OCc2ccccc2)C1	MDA-MB-231	cell growth or viability, MTT		30 µM, 72 h	inhibition	80%
